Common to all, as to parameters: dose 5 mg/kg, dosed compound name [14C]-apixaban, route oral
Holding throughout (details): in vivo

The subject of data set [1] is Rattus norvegicus. Briefly: Biodistribution in fetal blood of pregnant Sprague-Dawley rat at 5 mg/kg, po administered as single dose measured after 48 hrs. It is filed as ADME, organism-based. The essentials:
(§1)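 Quantitative whole-body autoradiography was run after a single 5 mg/kg (100 μCi/kg) oral gavage to fasted female or pregnant SD rats, one rat per time point. Carcasses were frozen in hexane/dry ice, and 40 µm sagittal sections were dried at −20°C for at least 48 h. Sections were exposed to a phosphor plate alongside [14C]glucose standards (0.001–6.5 µCi/g). Results are µg eq/g, with LLOQ 0.037 µg eq/g.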

Data set [2] deals with Blood. Briefly: Biodistribution in pregnant Sprague-Dawley rat blood at 5 mg/kg, po administered as single dose measured after 8 hrs. It is filed as ADME, organism-based. The essentials:
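Fasted pregnant SD rats (n=6, 270-319 g) each received one oral gavage dose of [14C]apixaban, 5 mg/kg (100 μCi/kg), in 0.5% Tween 80/Labrafil. One rat was killed at each of 0.5, 1, 4, 8, 24 and 48 h. Carcasses were frozen in hexane/dry ice, cut into 40 µm sagittal sections, exposed to phosphor plates and quantified against [14C]glucose standards as µg eq/g. LLOQ was 0.037 µg eq/g.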

Data set [3] has as its system Muscle tissue. As to the kind of experiment: Biodistribution in pregnant Sprague-Dawley rat muscle at 5 mg/kg, po administered as single dose measured after 4 hrs. The format is ADME, organism-based.
For data set [4], the system named is Rattus norvegicus. As to the kind of experiment: Biodistribution in pregnant Sprague-Dawley rat pituitary gland at 5 mg/kg, po administered as single dose measured after 24 hrs. It is filed as ADME, organism-based. The essentials:
(§2)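 Pregnant SD rats (270-319 g) were fasted overnight and given one oral gavage of 5 mg/kg (100 μCi/kg) in 0.5% Tween 80 in Labrafil. One rat was euthanized per time point (0.5, 1, 4, 8, 24, 48 h) and the carcass frozen. 40 µm sagittal sections were phosphor-imaged against [14C]glucose standards and results reported as µg eq/g; LLOQ 0.037 µg eq/g.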

Data set [5] is described as follows: Drug level in lactating Sprague-Dawley rat milk at 5 mg/kg, po administered as single dose after 24 hrs. It is filed as ADME, organism-based.
Data set [6] deals with Muscle tissue. As to the kind of experiment: Biodistribution in female Sprague-Dawley rat muscle at 5 mg/kg, po administered as single dose measured after 72 hrs. The format is ADME, organism-based. The essentials:
as §1

The next data set relates to Spleen. Briefly: Biodistribution in female Sprague-Dawley rat spleen at 5 mg/kg, po administered as single dose measured after 4 hrs. It is filed as ADME, organism-based. The essentials: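 [¹⁴C]Apixaban given by oral gavage at 5 mg/kg (100 μCi/kg) in 0.5% Tween 80 in Labrafil (1.0 mg/mL dosing solution) to rats fasted overnight through 4 h post-dose. One rat per time point; carcass frozen in hexane/dry ice. Quantitative whole-body autoradiography used 40 µm sagittal sections and a phosphor imaging plate calibrated with [¹⁴C]glucose standards (0.001–6.5 μCi/g). Read-out in µg eq apixaban/g; LLOQ 0.037 μg eq/g.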

Data set [7] can be described thus: Cmax in lactating Sprague-Dawley rat milk at 5 mg/kg, po administered as single dose. It is filed as ADME, organism-based. The essentials:
(§3)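 Lactating SD rats received a single oral gavage of 5 mg/kg (108 μCi/kg) in 0.5% Tween 80/Labrafil. Three rats were sampled per time point at 0.5-24 h. Oxytocin was given sc 15 min before milking under anesthesia. Milk, blood and plasma were counted in duplicate by liquid scintillation for 10 min and expressed as apixaban equivalents.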

The test system of data set [8] is Pancreas. As to the kind of experiment: Biodistribution in pregnant Sprague-Dawley rat pancreas at 5 mg/kg, po administered as single dose measured after 24 hrs. It is filed as ADME, organism-based. The essentials: as §2
Data set [9] relates to Muscle tissue. As to the kind of experiment: Biodistribution in pregnant Sprague-Dawley rat muscle at 5 mg/kg, po administered as single dose measured after 0.5 hrs. It is filed as ADME, organism-based.
Data set [10] concerns Rattus norvegicus. As to the kind of experiment: Biodistribution in male Sprague-Dawley rat brown fat at 5 mg/kg, po administered as single dose measured after 72 hrs. It is filed as ADME, organism-based, Brown adipose tissue. The essentials:
(§4)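 Fasted male SD rats (225-252 g) each received one oral gavage dose of [14C]apixaban, 5 mg/kg (100 μCi/kg), in 0.5% Tween 80/Labrafil vehicle. One rat was killed per time point, from 0.5 to 168 h. Frozen carcasses were cut into 40 µm sagittal whole-body sections and read by QWBA phosphor imaging against [14C]glucose calibrants. Results are in µg apixaban eq/g; BLQ <0.037 µg eq/g.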

A further data set has as its system Heart. As to the kind of experiment: Biodistribution in pregnant Sprague-Dawley rat heart at 5 mg/kg, po administered as single dose measured after 1 hr. It is filed as ADME, organism-based.
In data set [11] the test system is Rattus norvegicus. Briefly: Biodistribution in female Sprague-Dawley rat salivary gland at 5 mg/kg, po administered as single dose measured after 0.5 hrs. It is filed as ADME, organism-based. The essentials: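 [14C]apixaban (20 μCi/mL in dosing solution) in 0.5% Tween 80 in Labrafil given by oral gavage to fasted female rats, 206-213 g, at 100 μCi/kg. One rat per time point was euthanized and snap-frozen. Sagittal 40 µm whole-body sections were read by QWBA phosphor imaging against [14C]glucose standards. Results are in µg eq apixaban/g, with LLOQ 0.037 μg eq/g.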

Data set [12] in a line: Drug level in lactating Sprague-Dawley rat milk at 5 mg/kg, po administered as single dose. It is filed as ADME, organism-based. The essentials: as §3
In data set [13] the test system is Rattus norvegicus. As to the kind of experiment: Biodistribution in male Sprague-Dawley rat bone marrow at 5 mg/kg, po administered as single dose measured after 72 hrs. The format is ADME, organism-based. The essentials:
as §4

Data set [14] has as its system Rattus norvegicus. As to the kind of experiment: Biodistribution in pregnant Sprague-Dawley rat bone marrow at 5 mg/kg, po administered as single dose measured after 8 hrs. It is filed as ADME, organism-based.
Data set [15] has as its system Rattus norvegicus. Briefly: Biodistribution in fetal liver of pregnant Sprague-Dawley rat at 5 mg/kg, po administered as single dose measured after 0.5 hrs. The format is ADME, organism-based. The essentials: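 Pregnant rats, 270-319 g and fasted overnight, received [14C]apixaban by oral gavage at 100 μCi/kg in 0.5% Tween 80/Labrafil. One dam per time point was euthanized and frozen in hexane/dry ice. Fetal tissue radioactivity was measured by QWBA on 40 µm sagittal sections calibrated with [14C]glucose standards. Values are in µg eq/g, with LLOQ 0.037 μg eq/g.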

Data set [16] has as its system Blood. As to the kind of experiment: AUC (0 to t) in lactating Sprague-Dawley rat blood at 5 mg/kg, po administered as single dose. The format is ADME, organism-based.
Data set [17] deals with Rattus norvegicus. Briefly: Biodistribution in pregnant Sprague-Dawley rat brown fat at 5 mg/kg, po administered as single dose measured after 8 hrs. The format is ADME, organism-based, Brown adipose tissue.
Data set [18] relates to Rattus norvegicus. As to the kind of experiment: Biodistribution in male Sprague-Dawley rat pituitary gland at 5 mg/kg, po administered as single dose measured after 1 hr. The format is ADME, organism-based.
Data set [19] has as its system Pancreas. Briefly: Biodistribution in male Sprague-Dawley rat pancreas at 5 mg/kg, po administered as single dose measured after 0.5 hrs. The format is ADME, organism-based. The essentials:
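[14C]apixaban (1.0 mg/mL, 20 μCi/mL) in 0.5% Tween 80 in Labrafil, given by oral gavage at 100 μCi/kg to male rats (225-252 g) fasted overnight through 4 h post-dose. One rat per time point. Carcasses frozen in hexane/dry ice and cut into 40 µm sagittal sections. QWBA read on phosphor plates against [14C]glucose standards, reported as µg eq/g. LLOQ 0.037 µg eq/g.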

Data set [20] relates to Rattus norvegicus. As to the kind of experiment: Biodistribution in male Sprague-Dawley rat brown fat at 5 mg/kg, po administered as single dose measured after 8 hrs. It is filed as ADME, organism-based, Brown adipose tissue. The essentials: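 Fasted male rats, 225-252 g, received [14C]apixaban by single oral gavage at 100 μCi/kg in 0.5% Tween 80/Labrafil. One rat was killed per time point and the carcass frozen. Tissue radioactivity was quantified by QWBA (40 µm sagittal sections, phosphor plate, [14C]glucose calibration) as µg eq apixaban/g, with LLOQ 0.037 μg eq/g.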

With `COc1ccc(-n2nc(C(N)=O)c3c2C(=O)N(c2ccc(N4CCCC[14C]4=O)cc2)CC3)cc1`, the Radiolabel recovery result in the data set on Rattus norvegicus [1] is “Not detected assumed BLQ”; in the data set on Blood [2] it was 0.09 ugequiv/g; in the data set with Muscle tissue [3] it was 0.5 ugequiv/g; with Rattus norvegicus [4] it was “Not sampled as not visualised in autoradiograph”; in data set [5] it was 0.31 µg/mL; with Muscle tissue [6] it was “Not detected assumed BLQ”. In addition, the Radiolabel recovery in the data set on Spleen is reported as 0.45 ugequiv/g; in the data set with Pancreas [8], “Not detected assumed BLQ”; with Muscle tissue [9], 0.37 ugequiv/g; in the data set on Rattus norvegicus [10], “Not sampled as not visualised in autoradiograph”; in the data set with Heart it was 0.93 ugequiv/g; with Rattus norvegicus [11] it was 0.28 ugequiv/g. Moreover, the Radiolabel recovery was more than 96% in [12]; “Not sampled as not visualised in autoradiograph” in the data set on Rattus norvegicus [13]; 0.06 ugequiv/g in the data set with Rattus norvegicus [14]; 0.16 ugequiv/g in the data set on Rattus norvegicus [15]; 0.06 ugequiv/g with Rattus norvegicus [17]; 0.59 ugequiv/g in the data set on Rattus norvegicus [18]. Further, the figures for the Radiolabel recovery in the data set with Pancreas [19] and in the data set on Rattus norvegicus [20] were 0.47 ugequiv/g and 0.07 ugequiv/g, respectively. In [7], the Cmax was 8920 ngequiv/g. Further, the AUCt in the data set with Blood [16] came out at 1940 ngequiv.hr/g.

These data come from ChEMBL document CHEMBL3525963, “Tissue distribution and elimination of [14C]apixaban in rats” (Drug Metab Dispos, 2011).
